The results in this text go back to ChEMBL document CHEMBL1649306, “Arylimidamide DB766, a potential chemotherapeutic candidate for Chagas' disease treatment” (Antimicrob Agents Chemother, 2010).

pIC50: −log10 of the molar value. The source made the active and inactive calls. The calls are words filed in the database; no cut-off is given here.

Series [1] has as its system Mus musculus. Put plainly: Toxicity in […](H-2k) mouse assessed as effect on creatine kinase level at 100 mg/kg/day, ip. The settings on record: in vivo. Details: route intraperitoneal. It counts as organism-based.
Series [2] concerns Trypanosoma cruzi. The experiment in a line: Antitrypanosomal activity against Trypanosoma cruzi Y bloodstream forms infected in Swiss-Webster mouse assessed as decrease in parasite-induced cardiac inflammation in mouse at 100 mg/kg/day, ip administered 5 days postinfection for 10 alternate days measured after 14 days postinfection. It counts as functional, Heart. Details: scale not given: the % may be the effect or the level left. The conditions noted are these: route intraperitoneal.

For series [3], the system named is Mus musculus. The experiment in a line: Hepatotoxicity against Swiss-Webster mouse assessed as GPT at 100 mg/kg/day measured after 14 days postinfection. It counts as toxicity, organism-based. The settings on record: in vivo, 336 h.
A short description of series [4]: Toxicity in […] mouse assessed as mortality at cumulative dose of 100 mg/kg, ip measured after 48 hrs. Format: organism-based. Details: dose 100 mg/kg, route intraperitoneal. The conditions noted are these: in vivo, read-out: Activity. The gist of the method: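 Uninfected 8–10-week-old female and male Swiss Webster and C3H/He (H-2k) mice injected i.p. on day 1 every 2 h with escalating doses: 5, 15, 30, 50 and 100 mg/kg (cumulative 20, 50, 100, 200 mg/kg). Toxic and subtoxic signs inspected on days 2–3 per OECD guidelines; tolerated dose set at 48 h.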

The subject of series [5] is Trypanosoma cruzi. The experiment in a line: Antitrypanosomal activity against bloodstream forms of Trypanosoma cruzi Y after 24 hrs by light microscopy. Format: functional, organism-based. A digest of the protocol:
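Bloodstream trypomastigotes from infected Swiss mice at peak parasitemia, 5.0 × 10^6 cells/ml in RPMI 1640 with 5% FBS. Exposed at 37°C to serial dilutions from 0 to 32 μM. Motile live parasites counted by light microscopy in a Neubauer chamber, then IC50 calculated.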

The test system of series [6] is Trypanosoma cruzi. Put plainly: Antitrypanosomal activity against bloodstream forms of Trypanosoma cruzi CL after 24 hrs by light microscopy in presence of 50% mouse blood. Format: functional, organism-based. A digest of the protocol:
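Bloodstream trypomastigotes kept at 4°C for 24 h in freshly isolated 50% mouse blood with serial dilutions (up to 32 μM). Motile live parasites counted in a Neubauer chamber by light microscopy; IC50 calculated as concentration reducing parasite number by 50%.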

Series [7] relates to Trypanosoma cruzi. Put plainly: Antitrypanosomal activity against Trypanosoma cruzi 762 epimastigotes after 24 hrs by light microscopy. It counts as functional, organism-based. The conditions noted are these: Trypanosoma cruzi, 762, 24 h. A digest of the protocol:
(§1)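 Epimastigotes from 5-day exponential cultures, 5 × 10^6 parasites/ml in LIT medium, incubated at 28°C up to 96 h with DB766 0 to 32 μM or Bz 0 to 250 μM. Counted daily in a Neubauer chamber. IC50 averaged from at least three determinations in duplicate.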

Series [8] concerns Trypanosoma cruzi. The experiment in a line: Antitrypanosomal activity against Trypanosoma cruzi 855 epimastigotes after 24 hrs by light microscopy. It counts as functional, organism-based. The settings on record: Trypanosoma cruzi, 855, 24 h. The gist of the method: as §1
The subject of series [9] is Trypanosoma cruzi. The experiment in a line: Antitrypanosomal activity against bloodstream forms of Trypanosoma cruzi Y infected in Swiss mouse cardiomyocytes assessed as parasite crista dilation at 10 ug/ml after 2 hrs by transmission electron microscopy. Format: functional, organism-based. A digest of the protocol: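 Y-strain bloodstream trypomastigotes treated 2 to 24 h at 37°C. Fixed 60 min at 4°C in 2.5% glutaraldehyde in 0.1 M cacodylate, pH 7.2. Postfixed 1 h at 4°C in 1% OsO4 with 0.8% potassium ferricyanide. Acetone-dehydrated, Epon-embedded, sections stained with uranyl acetate and lead citrate, ultrastructure examined by TEM.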

Series [10] concerns Trypanosoma cruzi. The experiment in a line: Antitrypanosomal activity against Trypanosoma cruzi Y bloodstream forms infected in Swiss-Webster mouse assessed as decrease in parasite load at 25 mg/kg/day, ip administered 8 days postinfection measured on day 2. Details: scale not given: the % may be the effect or the level left. The settings on record: route intraperitoneal. Format: functional. A digest of the protocol: (§2)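 Male Swiss mice infected i.p. with 10^4 Y strain bloodstream forms. Given 0.2 ml i.p. at 5 and 8 dpi, or daily for 10 days from 5 dpi; reference drug given by gavage. Parasitemia measured by the Pizzi-Brener method, cumulative mortality checked daily to 120 dpi, n ≥ 6 per group.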

The test system of series [11] is Trypanosoma cruzi. Put plainly: Antitrypanosomal activity against Trypanosoma cruzi Y bloodstream forms infected in Swiss-Webster mouse assessed as survival of mouse at 25 mg/kg/day, ip administered 8 days postinfection measured on day 120. It counts as functional, organism-based. The gist of the method: as §2
In series [12] the test system is Trypanosoma cruzi. The experiment in a line: Antitrypanosomal activity against Trypanosoma cruzi Y bloodstream forms infected in Swiss-Webster mouse assessed as survival of mouse at 50 mg/kg/day, ip administered 8 days postinfection measured on day 120. It counts as functional, organism-based. A digest of the protocol: as §2
In series [13] the test system is Trypanosoma cruzi. Put plainly: Antitrypanosomal activity against Trypanosoma cruzi Y bloodstream forms infected in Swiss-Webster mouse assessed as reduction in parasite-induced weight loss in mouse at 100 mg/kg/day, po administered 5 days postinfection for 10 consecutive days measured on day 120. It counts as functional, organism-based. A digest of the protocol: (§3)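 Body weight of infected, treated mice followed from 0 to 120 dpi.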

Series [14] concerns Trypanosoma cruzi. The experiment in a line: Antitrypanosomal activity against Trypanosoma cruzi Y bloodstream forms infected in Swiss-Webster mouse assessed as reduction in parasite-induced weight loss in mouse at 25 mg/kg/day, ip administered 5 days postinfection for 10 consecutive days measured on day 120. It counts as functional, organism-based. A digest of the protocol: as §3

Series [15] relates to Trypanosoma cruzi. Put plainly: Antitrypanosomal activity against Trypanosoma cruzi Columbian bloodstream forms infected in C3H mouse assessed as decrease in parasite load at 50 mg/kg/day, ip administered 21 days postinfection measured on day 45. Format: functional, organism-based. A digest of the protocol: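 C3H/He mice infected i.p. with 10^2 Colombian strain bloodstream forms. Treatment started at parasitemia onset (21 dpi) with daily doses for 10 treatments, 0.1 ml i.p. Parasitemia measured by the Pizzi-Brener method; n ≥ 6 parasitemic mice per group.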

Series [16] deals with Trypanosoma cruzi. The experiment in a line: Antitrypanosomal activity against Trypanosoma cruzi Columbian bloodstream forms infected in C3H mouse assessed as reduction in parasite-induced weight loss at 25 mg/kg/day, ip administered 5 days postinfection for 10 consecutive days measured after 120 days. Format: functional, organism-based. A digest of the protocol: as §3
Series [17] deals with Trypanosoma cruzi. Put plainly: Antitrypanosomal activity against Trypanosoma cruzi Columbian bloodstream forms infected in C3H mouse assessed as decrease in parasite load at 50 mg/kg/day, ip p administered 5 days postinfection for 10 consecutive days measured after 120 days. Format: functional, organism-based.
For series [18], the system named is Trypanosoma cruzi. The experiment in a line: Antitrypanosomal activity against Trypanosoma cruzi Columbian bloodstream forms infected in C3H mouse assessed as decrease in parasite load at 100 mg/kg/day, ip administered 5 days postinfection for 10 consecutive days measured after 41days post infection. It counts as functional, organism-based. A digest of the protocol: (§4)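 C3H/He mice infected i.p. with 10^3 or 5 × 10^3 Colombian strain bloodstream forms. Treated daily for 10 days with 0.1 ml i.p. or by gavage, reference drug given by gavage. Parasitemia measured by the Pizzi-Brener method; n ≥ 6 parasitemic mice per group.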

Series [19] has as its system Trypanosoma cruzi. Put plainly: Antitrypanosomal activity against Trypanosoma cruzi Columbian bloodstream forms infected in C3H mouse assessed as decrease in parasite load at 50 mg/kg/day, po administered 5 days postinfection for 10 consecutive days measured after 41 days. Format: functional, organism-based. The gist of the method:
as §4

For series [20], the system named is Trypanosoma cruzi. The experiment in a line: Antitrypanosomal activity against Trypanosoma cruzi Columbian bloodstream forms infected in C3H mouse assessed as decrease in parasite load at 100 mg/kg/day, ip administered 5 days postinfection for 10 consecutive days measured after 31 days. Format: functional. The arrangement: scale not given: the % may be the effect or the level left. The settings on record: route intraperitoneal. A digest of the protocol:
as §4

Series [21] concerns Trypanosoma cruzi. Put plainly: Antitrypanosomal activity against Trypanosoma cruzi Columbian bloodstream forms infected in C3H mouse assessed as decrease in cardiac parasite load at 100 mg/kg/day, ip administered 5 days postinfection for 10 consecutive days measured after 43 days. The arrangement: scale not given: the % may be the effect or the level left. Format: functional. The conditions noted are these: route intraperitoneal. The gist of the method:
(§5)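 Male C3H/He mice infected i.p. with 5 × 10^3 Colombian strain bloodstream forms, given 100 mg/kg/day i.p. daily for 10 days. At 43 dpi, H&E-stained 3 μm heart sections scored for amastigote nests and infiltrates (>10 mononuclear cells) over at least 100 fields. Three sections each from at least three mice.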

The subject of series [22] is Trypanosoma cruzi. Put plainly: Antitrypanosomal activity against Trypanosoma cruzi Columbian bloodstream forms infected in C3H mouse assessed as decrease in parasite-induced cardiac inflammation at 100 mg/kg/day, ip administered 5 days postinfection for 10 consecutive days measured after 43 days. Format: functional, Heart. The arrangement: scale not given: the % may be the effect or the level left. The settings on record: route intraperitoneal. The gist of the method: as §5

As usually defined, the pIC50 is the IC50 on a negative log10 scale, so that one unit is a factor of ten. The IC90 is the concentration needed for an effect of 90%.

Regarding `CC(C)Oc1cc(NC(=N)c2ccccn2)ccc1-c1ccc(-c2ccc(NC(=N)c3ccccn3)cc2OC(C)C)o1`, the Activity entry is “Non-toxic” with Mus musculus [1]; 78% in the series on Trypanosoma cruzi [2]; “Non-toxic” in the series on Mus musculus [3]; 78% in the series on Trypanosoma cruzi [10]; 100% in the series on Trypanosoma cruzi [20]; 95% in the series on Trypanosoma cruzi [21]. Moreover, the Activity in the series on Trypanosoma cruzi [22] amounted to 75%. Besides, the mortality at 48 h in series [4] worked out at 80%. The pIC50 with Trypanosoma cruzi [5] was 6.96; with Trypanosoma cruzi [6] it was 6.15; with Trypanosoma cruzi [7] it was 7.22; in the series on Trypanosoma cruzi [8], 7.05. The IC90 with Trypanosoma cruzi [7] was found to be 180 nM; with Trypanosoma cruzi [8], 330 nM. Besides, the outcome in the series with Trypanosoma cruzi [9], with Trypanosoma cruzi [11], in the series on Trypanosoma cruzi [12], in the series on Trypanosoma cruzi [13], in the series with Trypanosoma cruzi [17] and in the series on Trypanosoma cruzi [18] was Active. For the same molecule, the result in the series on Trypanosoma cruzi [19] was Active. Further, the outcome with Trypanosoma cruzi [14], in the series on Trypanosoma cruzi [15] and in the series with Trypanosoma cruzi [16] was inactive.
